Assay outcomes from PubChem.
DDE Tn7 FP inh: inhibitors of Tn7 peptide binding to fibrin DD(E), primary screen, biochemical, fluorescence polarization, human fibrin, Tn7 probe; Fibrinogen beta chain (Homo sapiens), P02675; FP displacement of FITC-Tn7 peptide from fibrin DD(E); 0% = median of compound wells per plate; inhibition, % at 8.3 µM; actives 0.13% (n = 370,000); AID 720508, 2013;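 active = inhibition above the mean of compounds falling within the control limits plus 3 SD of them, cut at about 14% in these data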;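 also: 0% = plate median of compound wells and 100% = 10 µM Aha-Tn7 peptide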
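Assay system: Human fibrin DD(E) protein | Medium: Tris buffer with calcium and detergent, pH 7.8 | Reagent: 0.1 µM fluorescent Tn7 | Compound dosing: Single point at 8.3 µM | Times: 10 min preincubation, 3 h with tracer, room temperature | Detection: Fluorescence polarization of the labelled Tn7 tracer | Controls: Aha-Tn7 high control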
PKA-R2B activ: activators of PKA-R2B holoenzyme, primary screen, biochemical, fluorescence polarization, Cy5-IP20, human; cAMP-dependent protein kinase catalytic subunit beta (Homo sapiens) + cAMP-dependent …; PKA-R2B holoenzyme dissociation; R2B truncated from residue 108, S112A mutant; 0% DMSO only, 100% 113 µM cGMP; activation, % at 11.4 µM; actives 0.079% (n = 340,000); AID 504700, 2011;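 active = activation above a cutoff set at the mean over all compounds plus 3 SD, cut at about 18% in these data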;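 also: higher means more holoenzyme dissociation and a rise in polarization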
Target sequence (P31323 whole entry, looked up, other chains not shown, the tested form may be a part): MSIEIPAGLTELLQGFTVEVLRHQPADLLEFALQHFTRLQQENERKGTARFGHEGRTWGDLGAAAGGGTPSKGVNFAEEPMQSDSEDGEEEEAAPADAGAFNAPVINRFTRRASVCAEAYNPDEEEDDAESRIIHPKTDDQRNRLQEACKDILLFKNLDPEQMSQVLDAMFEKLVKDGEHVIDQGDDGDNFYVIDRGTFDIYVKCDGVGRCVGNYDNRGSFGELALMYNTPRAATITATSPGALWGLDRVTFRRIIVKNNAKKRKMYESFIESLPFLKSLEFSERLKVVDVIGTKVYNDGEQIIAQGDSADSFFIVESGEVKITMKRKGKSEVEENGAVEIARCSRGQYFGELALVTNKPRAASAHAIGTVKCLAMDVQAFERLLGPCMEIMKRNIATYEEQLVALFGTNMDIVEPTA
PKA-R1A activ: activators of PKA-R1A holoenzyme, primary screen, biochemical, fluorescence polarization, Cy5-IP20, bovine R1A, mouse PKAc; cAMP-dependent protein kinase type I-alpha regulatory subunit (Bos taurus) + …; PKA-R1A dissociation; scaled: DMSO 0%, 113 µM cGMP 100%; activation, % at 11.4 µM; actives 0.083% (n = 340,000);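 active = percent activation above the mean of all tested compounds plus 3 SD, cut at about 19% in these data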;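 also: higher means more PKAc released from R1A so a rise in polarization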
DDE Tn6 FP inh: inhibitors of Tn6 peptide binding to fibrin DD(E), primary screen, biochemical, fluorescence polarization, human fibrin, Tn6 probe | Fibrinogen beta chain (Homo sapiens), P02675 | Fibrin DD(E) TRITC-Tn6 fluorescence polarization displacement | inhibition, % at 8.3 µM | actives 0.21% (n = 370,000) | AID 720509, 2013;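 active = inhibition above a per-campaign cutoff: mean of compounds within control limits plus 3 SD, cut at about 15% in these data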;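 also: 0% = median of all compound wells on the plate and 100% = blocking peptide control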
Neddyl block: inhibitors of cullin neddylation, primary screen, biochemical, TR-FRET, uHTS, NAE and Ubc12 | inhibition, % at 25 µM | actives 0.58% (n = 360,000); in the data active = inhibition above about 36%
Neddyl conf: blockade of NEDD8 conjugation to cullin – biochemical, TR-FRET, single concentration, confirmation. actives 13% (n = 1,800). shares compounds with Neddyl block. TR-FRET cullin neddylation biochemical assay. calls only at 25 µM; in the data active = inhibition above about 40%;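 also: neddylation substrate is the cullin 1 ring ligase complex with SKP2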
The depositor's hits bear a star; i = inactive; · = no result given; + = active, no number. Only some compounds are listed: those with a hit (about 1% of all), similar ones and a draw of the others.

SMILES	DDE Tn7 FP inh	PKA-R2B activ	PKA-R1A activ	DDE Tn6 FP inh	Neddyl block	Neddyl conf
Nc1ccc(C(=O)N/N=C/c2cn(Cc3cccc(F)c3)c3ccccc23)cc1	-2	-7	4	-6	43*	i
COc1ccc(C(=O)CSc2nnc(-c3cccnc3)n2-c2ccc(C)cc2)cc1	0	·	·	2	·	·
CC(C)CN1C(=O)C[C@@]2(C(=O)N(C)c3ccc(NS(=O)(=O)C4CCCCC4)cc32)C1c1ccccc1 (stereo partly specified)	-5	·	·	-7	·	·
CCCCC(=O)Nc1cccc(-c2nc3ncccc3o2)c1C	-4	1	15	1	38*	i
COc1ccc2cc3cc(C(=O)N4CCCCCC4)oc3nc2c1	·	9	6	·	63*	·
CCOC(=O)C(C)Sc1nc(-c2ccco2)cc(C(F)(F)F)c1C#N (stereo unspecified)	2	-5	-9	-2	41*	·
CC(=O)OC[C@H]1O[C@@H](Oc2cc(O)cc3oc(-c4ccc(O)cc4)cc(=O)c23)[C@H](O[C@@H]2O[C@@H](C)[C@H](O)[C@@H](O)[C@H]2O)[C@@H](O)[C@@H]1O	-1	0	0	-4	37*	·
O=c1[nH]c2cc3c(cc2cc1CN(Cc1ccc2c(c1)OCO2)Cc1nnnn1CC1CCCO1)OCO3 (stereo unspecified)	1	-7	-10	3	39*	i
CC1(C)Oc2cc3oc(-c4cc(O)cc(O)c4)cc3cc2CC1O (stereo unspecified)	-1	1	-10	-5	42*	i
COc1cc(NC(C)=O)ccc1-c1cc2ccccc2oc1=O	2	3	1	-3	42*	i
COc1ccc(C2C3=C(CC(C)(C)CC3=O)Nc3c2c(=O)[nH]c2nc(C)nn32)cc1 (stereo unspecified)	-6	-16	9	-1	47*	+
CCN(CC)S(=O)(=O)c1cccc(-c2nnc(SCC(N)=O)n2C)c1	5	-1	1	-2	4	·
COc1ccc(C2NC(=O)c3ccccc3O2)c(OC)c1OC (stereo unspecified)	0	-4	-17	2	45*	i
N#CC1=C(N)Oc2cc(N)ccc2C1c1ccc(Cl)cc1 (stereo unspecified)	-4	4	-10	0	12	·
C[C@H]1C2CC(OC(=O)Nc3ccccc3C(F)(F)F)C(C2)[C@H]2CCCCN21 (stereo partly specified)	5	·	·	1	·	·
Nc1ccc(C(=O)Nc2ccc3c(O)cc(S(=O)(=O)O)cc3c2)cc1	3	-6	6	-7	-15	·
O=C(N/N=C/c1cccn1-c1ccc(O)cc1)c1cccc2ccccc12	-1	3	-9	0	45*	i
Cc1nn2c(C)nc3sc4c(c3c2nc1=O)CC(C)(C)OC4	3	5	3	-7	43*	i
C[C@@H](O[Si](c1ccccc1)(c1ccccc1)C(C)(C)C)[C@@H]1NC(=O)[C@@H]2C[C@]3(Br)c4ccccc4N(S(=O)(=O)c4ccccc4)[C@@H]3N2C1=O	3	·	·	-5	·	·
COc1cc2ccc(=O)oc2cc1O	-3	-2	-8	-2	37	·
NC(=O)c1nsc(C(=O)N(c2ccccc2)C(C(=O)NCC2CCCO2)c2cccs2)c1N (stereo unspecified)	2	7	0	5	44*	i
COc1c(Cl)cccc1-c1cn2ccc(C)cc2n1	-3	-6	0	-2	44*	i
COC(=O)c1c(NC(=O)Cc2ccccc2)sc(C)c1C	0	-7	-7	-1	11	·
c1ccc(COCCc2cn(Cc3ccccc3)c3ccccc23)cc1	-1	·	·	-8	·	·
CCSC1=C(C#N)C(CC(C)C)C2=C(CCCC2=O)N1 (stereo unspecified)	-6	·	·	1	38*	i
SMILES	DDE Tn7 FP inh	PKA-R2B activ	PKA-R1A activ	DDE Tn6 FP inh	Neddyl block	Neddyl conf
Brc1ccc(-c2csc(N3CCC(c4nn[nH]n4)CC3)n2)cc1	3	·	·	-4	·	·
CC(CCc1ccccc1)NC(=O)/C=C/c1ccccc1 (stereo unspecified)	-1	-6	-7	-6	-11	·
Cc1ccccc1Nc1c(-c2cccnc2)nc2ccccn12	11	-6	5	1	39*	i
Nc1cc(N)cc(-c2nc3ccccc3[nH]2)c1	0	-8	-6	-13	41*	·
O=S1(=O)c2ccc(N3CCSCC3)cc2Oc2ccccc2CN1Cc1cn(Cc2cccc(C(F)(F)F)c2)nn1	0	·	·	1	·	·
Cc1ccc(-c2cc(C(=O)OCC(=O)NC3CC3)c3ccccc3n2)cc1	-6	-1	-3	-4	47*	·
COCCCn1cnc2c(c1=O)c1nc3ccccc3nc1n2CCc1ccccc1	0	-5	4	-11	54*	i
COc1ccc(/C=N\NC(=O)Cc2cccs2)c(OC)c1OC	-6	·	·	-6	·	·
O=C1CCNc2cc3ccccc3cc21	·	-7	-3	·	·	·
COc1ccc2cc3cc(C(=O)Nc4ccc(F)cc4)sc3nc2c1	7	·	·	-13	·	·
COc1ccc(CCNC(=O)COC(=O)/C=C/c2cc(OC)ccc2OC)cc1	3	10	6	-1	49*	·
COc1ccc(NC(=O)c2c(C(F)(F)F)nn(C)c2Cl)cc1	1	·	·	7	-2	·
O=C(N/N=C/c1ccccc1)c1cccc2ccccc12	2	-5	-7	-3	0	·
Cc1[nH]c2ccc(C(=O)OC(C)C(=O)N(C)c3ccccc3)cc2c1C (stereo unspecified)	·	-11	5	·	41*	i
CC[C@H](CCCc1ccc(OC)cc1)CCC(=O)N(c1ccccc1)c1ccccc1	10	·	·	-3	·	·
COc1cccc(N2CCN(S(=O)(=O)c3cc4c(cc3C)N(C)CCO4)CC2)c1	2	-11	-19	-8	-5	·
CC(C)C[C@H]1COc2cc(N3CCOCC3)ccc2S(=O)(=O)N1	12	·	·	1	·	·
Cc1cc(NS(=O)(=O)c2ccc(NC(=O)CSc3nnc(-c4ccncc4)n3Cc3ccco3)cc2)nc(C)n1	2	·	·	-3	·	·
